This note sets out measurements from ChEMBL document CHEMBL4145511, “Synthesis and leishmanicidal activity of eugenol derivatives bearing 1,2,3-triazole functionalities” (Eur J Med Chem, 2018).

≈ marks a conversion by molar mass, not a printed value. Calls of active or inactive are those of the source. The calls are words filed in the database; no cut-off is given here.

Series [1] concerns Leishmania amazonensis. Description: Antileishmanial activity against GFP expressing Leishmania amazonensis WHOM/BR/75/Josefa promastigote forms after 72 hrs by fluorescence assay. In kind it is functional, organism-based. Put shortly:
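GFP-transfected L. amazonensis WHOM/BR/75/Josefa promastigotes grown at 26 °C in M199 with penicillin, streptomycin, 10% heat-inactivated fetal calf serum and 2% human urine, kept under geneticin selection. Compounds dissolved in DMSO (final ≤1%), medium with 5% HIFCS, 72 h at 27 °C. Fluorescence read at 435/538 nm; triplicates, percent inhibition versus medium-only control.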

Series [2] relates to Leishmania amazonensis. Kind of series: Antileishmanial activity against Leishmania amazonensis WHOM/BR/75/Josefa amastigote forms infected in BALB/c mouse peritoneal macrophages after 48 hrs by optical microscopy. Format: functional, organism-based. Put shortly:
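BALB/c mouse peritoneal macrophages collected in ice-cold DMEM, plated at 2 × 10⁶/mL, and held 1 h at 37 °C with 4% CO₂. Non-adherent cells were washed off with PBS. Stationary-phase promastigotes were added at a 5:1 parasite:macrophage ratio at 35 °C with 5% CO₂, and free parasites were washed off after 4 h. After 48 h of treatment, slides were stained with a hematological dye and parasites were counted by optical microscopy.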

In series [3] the test system is Leishmania amazonensis. Kind of series: Antileishmanial activity against Leishmania amazonensis WHOM/BR/75/Josefa amastigote forms infected in BALB/c mouse peritoneal macrophages after 72 hrs by hematological staining-based microscopic analysis. Format: functional, organism-based. Put shortly: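 Peritoneal macrophages from BALB/c mice collected in ice-cold DMEM, plated at 2 × 10⁶/mL in chamber slides, 1 h at 37 °C and 4% CO₂, non-adherent cells washed off. Infected with stationary-phase promastigotes at 5:1 parasite/macrophage, free parasites washed off after 4 h. Treated, then stained with a hematological dye and amastigotes counted by optical microscopy; triplicate means.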

Series [4] in a line: (§1) Cytotoxicity against BALB/c mouse peritoneal macrophages assessed as increase in LDH release. Conditions: BALB/c, peritoneal macrophages, read-out: LD50 (the source's name). In kind it is cell-based, Peritoneal macrophage. Put shortly: (§2)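 LDH released into the medium from macrophages was read at 340 nm. Cells in 2% Triton X-100 gave maximum release and cells in medium gave minimum release. Release was expressed as percent of the positive control, and the 50% value was obtained by linear regression.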

Series [5] is described as follows: Selectivity index, ratio of LD50 for BALB/c mouse peritoneal macrophages to IC50 for antileishmanial activity against Leishmania amazonensis WHOM/BR/75/Josefa amastigote forms. In kind it is toxicity. As to conditions: for selectivity ratio: BALB/c, peritoneal macrophages, read-out: Selectivity Index.
For series [6], the system named is Peritoneal macrophage. Description: Induction of nitric oxide production in BALB/c mouse peritoneal macrophages. Format: functional, cell-based.
The subject of series [7] is Peritoneal macrophage. Kind of series: Cytotoxicity against BALB/c mouse peritoneal macrophages at 1 to 100 umol/L after 48 hrs by optical microscopy. Format: cell-based.
The test system of series [8] is Peritoneal macrophage. The description is as §1. In kind it is cell-based. As to conditions: peritoneal macrophage. The method, boiled down: as §2
Series [9] deals with Leishmania amazonensis. Description: Antileishmanial activity against Leishmania amazonensis MHOM/BR/75/Josefa promastigote forms by trypan blue assay. Format: functional, organism-based.
Setting [10] is: Leishmania amazonensis, WHOM/BR/75/Josefa, 72 h, read-out: IC50.

In general, IC50 refers to the concentration at which inhibition is half-maximal. Take `C=CCc1ccc(OCCCc2cn(Cc3ccccc3Br)nn2)c(OC)c1`: in the series with Leishmania amazonensis [1], half-maximal inhibition (IC50) was put at 913 µM.
Still for that read-out and setting: then `C=CCc1ccc(OCCCc2cn(Cc3ccc(Cl)cc3)nn2)c(OC)c1`, with 817 µM; and `C=CCc1ccc(OCc2cn(Cc3ccc(Cl)cc3)nn2)c(OC)c1`, with 1780 µM.
Still for that read-out and setting: then `C=CCc1ccc(OCc2cn(Cc3ccc(Br)cc3)nn2)c(OC)c1`, with 993 µM.
Take `C=CCc1ccc(OCCCc2cn(Cc3ccc(C(F)(F)F)cc3)nn2)c(OC)c1`: the concentration for half-maximal inhibition (IC50) with Leishmania amazonensis [1] came to 295 µM.
Same read-out and setting: then `C=CCc1ccc(OCCCc2cn(Cc3ccc(I)cc3)nn2)c(OC)c1`, with 279 µM; and `C=CCc1ccc(OCc2cn(Cc3ccc(I)cc3)nn2)c(OC)c1`, with 2010 µM.
As for “MEGLUMINE ANTIMONATE [listing 1 of 2 here]”, the result in the series with Leishmania amazonensis [2] was Active.
In the series on Leishmania amazonensis [1], `C=CCc1ccc(OCc2cn(Cc3ccc(OC)cc3)nn2)c(OC)c1` returned a half-inhibitory concentration (IC50) of 425 µM.
`C=CCc1ccc(OCc2cn(Cc3cc(Cl)ccc3Cl)nn2)c(OC)c1` gave an IC50 in the series with Leishmania amazonensis [1] of 49.2 µM.
On the same count and under the same terms, then `C=CCc1ccc(OCCCc2cn(Cc3cccc(Br)c3)nn2)c(OC)c1`, with 980 µM; and `C=CCc1ccc(OCc2cn(Cc3ccc(C)cc3)nn2)c(OC)c1`, with 106 µM; and `C=CCc1ccc(OCc2cn(Cc3ccc(F)cc3)nn2)c(OC)c1`, with 59.4 µM.
As to `C=CCc1ccc(OCCCc2cn(Cc3ccc(C)cc3)nn2)c(OC)c1`, the IC50 with Leishmania amazonensis [1] was found to be 7.4 µM; with Leishmania amazonensis [3] (setting [10]), 1.6 µM. In series [4], the CC50 was 212 µM. For the same compound, the selectivity ratio in [5] is 132. Moreover, the result with Peritoneal macrophage [6] was inactive. The Activity result in the series with Peritoneal macrophage [7] is given as “Non-Toxic”. Moreover, the result with Leishmania amazonensis [2] was Active.
As to “MEGLUMINE ANTIMONATE [listing 2 of 2 here]”, the 50% inhibitory concentration (IC50) with Leishmania amazonensis [3] amounted to 45.5 µg/mL. For the same compound, the LD50 with Peritoneal macrophage [8] was found to be 75.5 µg/mL. In addition, the “Selectivity Index” value in [5] came to 1.6. The Activity entry in the series with Peritoneal macrophage [7] is recorded as “Non-Toxic”.
In the case of `N=C(N)c1ccc(OCCCCCOc2ccc(C(=N)N)cc2)cc1` [PENTAMIDINE], the IC50 in the series with Leishmania amazonensis [1] turned out to be 4.2 µM; in the series on Leishmania amazonensis [3] (setting [10]), 1.8 µM. The CC50 in series [4] was 8.5 µM. The selectivity ratio in series [5] came to 4.7.
Compound `C=CCc1ccc(OCc2cn(Cc3ccc(F)c(F)c3)nn2)c(OC)c1` showed a half-maximal inhibitory concentration (IC50) with Leishmania amazonensis [1] of 969 µM.
Still for that read-out and setting: then `C=CCc1ccc(OCCCc2cn(Cc3ccc(Br)cc3)nn2)c(OC)c1`, with 287 µM.
With `C=CCc1ccc(OCc2cn(Cc3ccccc3)nn2)c(OC)c1`, the IC50 with Leishmania amazonensis [1] was determined as 30.2 µM.
Still for that read-out and setting: then `C=CCc1ccc(OCc2cn(Cc3cccc(Br)c3)nn2)c(OC)c1`, with 156 µM.
On the same count and under the same terms, then `C=CCc1ccc(OCCCc2cn(Cc3ccc(OC(F)(F)F)cc3)nn2)c(OC)c1`, with 146 µM; and `C=CCc1ccc(OCCCc2cn(Cc3ccccc3)nn2)c(OC)c1`, with 37.9 µM.
Regarding `C=CCc1ccc(O)c(OC)c1` [EUGENOL], it took 80 µg/mL (≈ 487 µM) to reach half-maximal inhibition in the series with Leishmania amazonensis [9] (IC50).
`C=CCc1ccc(OCCCc2cn(Cc3ccc(F)c(F)c3)nn2)c(OC)c1`: the IC50 in the series with Leishmania amazonensis [1] worked out at 178 µM.
On the same count and under the same terms, then `C[C@@H]1[C@H](O)[C@@H](C)/C=C/C=C/C=C/C=C/C=C/C=C/C=C/[C@H](O[C@@H]2O[C@H](C)[C@@H](O)[C@H](N)[C@@H]2O)C[C@@H]2O[C@](O)(C[C@@H](O)C[C@@H](O)[C@H](O)CC[C@@H](O)C[C@@H](O)CC(=O)O[C@H]1C)C[C@H](O)[C@H]2C(=O)O` [AMPHOTERICIN B], with 0.4 µM; and `C=CCc1ccc(OCc2cn(Cc3ccccc3Br)nn2)c(OC)c1`, with 160 µM; and `C=CCc1ccc(OCc2cn(Cc3ccc(C(F)(F)F)cc3)nn2)c(OC)c1`, with 2010 µM.
Same read-out and setting: then `C=CCc1ccc(OCCCc2cn(Cc3ccc(F)cc3)nn2)c(OC)c1`, with 32.2 µM.
Still for that read-out and setting: then `C=CCc1ccc(OCCCc2cn(Cc3ccc([N+](=O)[O-])cc3)nn2)c(OC)c1`, with 173 µM; and `C=CCc1ccc(OCc2cn(Cc3ccc(OC(F)(F)F)cc3)nn2)c(OC)c1`, with 322 µM.
In the series with Leishmania amazonensis [1], `C=CCc1ccc(OCc2cn(Cc3ccc([N+](=O)[O-])cc3)nn2)c(OC)c1` yielded an IC50 of 130 µM.
In the series on Leishmania amazonensis [1], `C=CCc1ccc(OCCCc2cn(Cc3ccc(OC)cc3)nn2)c(OC)c1` came in with an IC50 of 120 µM.
